From PubChem BioAssay
In the library only some 2% were active in any assay of this set; here they are far more common.
UPR XBP1 act = adaptive UPR (XBP1) activation. AID 463104. activation, % at 20 µM. CHO-XBP1 luciferase reporter, IRE1-XBP1 UPR activation, luminescence; percent of tunicamycin response, DMSO as zero. 330,000 compounds, 0.33% hits;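 active = versus positive control, 20 µM dose yields 30% or more activation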;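 also: 100% = tunicamycin at 10 µg/mL and 0% = DMSO only wells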
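Material: CHO-XBP1 cells stably carrying IRE1-XBP1-driven luciferase reporter | Medium: F12 with 10% serum | Compound dosing: 20 µM single concentration, DMSO 1% | Incubation: Overnight seeding at 37 °C, 6 h compound treatment at 37 °C | Detection: Steady-Glo luminescence read | Read-out basis: % activation of reporter signal versus tunicamycin and DMSO controls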
MC4R antagonist = antagonists of human melanocortin 4 receptor (MC4R); 360,000 compounds, 0.48% hits; MC4R-expressing cells, MTII-stimulated cAMP, LANCE TR-FRET; inhibition, % at 6.5 µM; P32245; AID 540295;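 active = inhibition above its plate's cutoff, the mean of tested wells on that plate plus 3 SD, cut at about 29% in these data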;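 also: 0% = Melanotan II alone and 100% = Melanotan II plus saturating MCL0020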
Target sequence (P32245 whole entry, looked up): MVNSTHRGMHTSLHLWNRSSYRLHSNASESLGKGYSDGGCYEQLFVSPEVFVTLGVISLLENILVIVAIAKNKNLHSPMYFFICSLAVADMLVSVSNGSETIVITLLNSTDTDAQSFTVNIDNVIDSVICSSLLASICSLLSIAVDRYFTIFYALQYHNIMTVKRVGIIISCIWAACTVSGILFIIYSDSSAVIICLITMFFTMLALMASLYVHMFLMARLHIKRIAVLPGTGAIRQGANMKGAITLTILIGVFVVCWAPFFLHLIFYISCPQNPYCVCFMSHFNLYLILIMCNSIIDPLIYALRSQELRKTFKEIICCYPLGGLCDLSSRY
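System – human MC4R-expressing U2OS cells · Also added – Melanotan II · Dosing – one concentration, 6.5 µM nominal · Timing – 30-min compound, 1-h challenge, 1-h detection, room temperature · Measured by – Eu-cAMP/anti-cAMP TR-FRET, emission 671 nm · Replicates – singlicate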
MC4R ag barr = human MC4R agonism via beta-arrestin | AID 540308 | U2OS MC4R beta-arrestin complementation, luminescence; percent of melanotan II response, DMSO zero | activation, % at 8.9 µM | 360,000 compounds, 0.98% hits;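 active = activation above a per-plate cutoff, the mean activation of sample wells on that plate plus 3 SD, cut at about 8% in these data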
UPR CHOP act = activators of apoptotic arm of unfolded protein response (CHOP); CHO-CHOP luciferase reporter, UPR activation, luminescence; percent of tunicamycin response over DMSO baseline; activation, % at 10 µM; 330,000 compounds, 0.34% hits;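 active = at 10 µM dose, activation of 40% or more, normalized to positive control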;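 also: 100% = tunicamycin at 10 µg/mL and 0% = DMSO alone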
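Dosing – one dose, 10 µM in 0.5% DMSO · System – CHO-CHOP cells, stable luciferase reporter of PERK-eIF2a-CHOP signalling · Input – 500 cells/well · Control set – tunicamycin 10 µg/mL final as positive, DMSO-only wells as negative · Timing – 6 h compound treatment, 37 °C · Measure – % activation vs tunicamycin · Technique – luminescence read with Steady-Glo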
A1 inh = inhibitors of the anti-apoptotic protein A1, read as caspase activation; AID 2462; 330,000 compounds, 0.066% hits; MEF A1-2A-BIM cells, Caspase-Glo 3/7 luminescence, 3 h; percent of clofoctol response, vehicle zero; caspase activation, % (concentration not given with the values);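 active = over half of replicate activation scores above 10%, or exactly half above 10 with the replicate mean above 10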
cAMP nonselect = nonselective cAMP signaling inhibitor, MC4R antagonist counter-screen | shares compounds with MC4R antagonist | parental U2OS, forskolin cAMP, LANCE TR-FRET | inhibition, % at 6.5 µM | 1,600 compounds, 26% hits;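 active = mean inhibition over triplicates above the low-control well mean plus 3 SD, set per campaign, cut at about 13% in these data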;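 also: signal is single emission at 671 nm which falls as cellular cAMP rises; 0% = forskolin-stimulated wells and 100% = buffer without forskolin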
MC4R cAMP antag = human MC4R cAMP antagonism confirmation. shares compounds with MC4R antagonist. MC4R-expressing cells, MTII-stimulated cAMP, TR-FRET. inhibition, % at 6.5 µM. 1,600 compounds, 27% hits. AID 602195; in the data active = inhibition above about 29%;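 also: 0% = agonist stimulated wells alone and 100% = agonist stimulated wells plus saturating reference antagonist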
Active calls of the source: *; nt = no result shown.

SMILES	UPR XBP1 act	MC4R antagonist	MC4R ag barr	UPR CHOP act	A1 inh	cAMP nonselect	MC4R cAMP antag
COCC(=O)Oc1cc(-c2ccc(C)cc2C)c(OC(=O)COC)c(-c2ccc(C)cc2C)c1	nt	30.4*	-0.3	nt	nt	7.9	5.8
CN(C)S(=O)(=O)c1cccc(NC(=O)c2ccccc2OCc2ccc(F)cc2)c1	8.9	3.9	2.9	1.7	0.2	nt	nt
Cc1ccc(-c2cnc3n2CCCCC3)cc1	-1.9	32.5*	2.6	-1.6	-1.2	-3.5	-8.2
CCOC(=O)c1c(NC(=O)CSc2nc3cc(Cl)ccc3c(=O)n2Cc2ccco2)sc(C(=O)N(C)C)c1C	-2.3	30.8*	0.6	0.0	0.3	-4.0	6.1
C[C@H](CO)N1C[C@H](C)[C@@H](CN(C)S(=O)(=O)c2ccc(F)cc2)OCc2cn(nn2)CCCC1=O	nt	2.0	-0.8	nt	nt	nt	nt
COc1ccccc1Cn1c(=S)[nH]c2ccc(F)cc2c1=O	-2.5	65.2*	-1.8	1.0	0.2	50.1*	100.3*
COc1ccc(C(C)(O)c2nc(-c3ccccc3OC)cs2)cc1 (centres undefined)	nt	-2.5	-1.5	nt	nt	nt	nt
Cc1cc(C(=O)O)ccc1-c1ccc(/C=C2\NC(=O)N(Cc3ccccc3Cl)C2=O)o1	0.0	36.9*	1.3	0.1	-0.3	1.8	-3.3
CCSC1=C(C#N)C(CC(C)C)C2=C(CCCC2=O)N1 (centres undefined)	0.5	34.1*	-2.1	-1.4	0.0	0.5	14.4
C[C@H](CO)N1C[C@H](C)[C@@H](CN(C)S(=O)(=O)c2ccc(-n3cccn3)cc2)OCc2cn(nn2)CCCC1=O	nt	2.5	0.6	nt	nt	nt	nt
O=C(NC(=S)Nc1cc(S(=O)(=O)N2CCOCC2)ccc1N1CCOCC1)c1ccco1	-0.6	36.6*	-3.7	-0.7	-1.1	1.3	-7.4
CCOC(=O)c1c(NC(=O)COC(=O)CNC(=O)c2ccc(Cl)cc2Cl)sc(C(=O)N(C)C)c1C	2.1	30.9*	-1.1	-0.6	-0.2	6.3	8.1
CCOc1cccc2sc(N(CCN(C)C)C(=O)c3ccc(Br)s3)nc12	-0.5	1.6	-1.9	-0.1	0.9	nt	nt
CC1=NOC(=O)/C1=C/c1ccc(O)cc1	nt	34.9*	-0.3	nt	0.1	-3.8	-38.3
O=C(CCCOC(=O)c1cccnc1Cl)c1ccc(Br)cc1	-2.6	2.9	0.1	0.2	-0.4	nt	nt
CCN(CCCNc1cc2c(c(N)c1S(=O)(=O)O)C(=O)c1ccccc1C2=O)c1ccccc1	nt	-4.4	-4.4	nt	nt	nt	nt
COc1cccc(CN(C)CCCn2cnc3c(SC)ncnc32)c1	nt	5.6	-0.4	nt	nt	nt	nt
CCOC(=O)Cc1cc(=O)n2[nH]cc(-c3ccc(Cl)cc3)c2n1	-5.8	30.5*	-1.2	0.5	0.6	1.1	2.5
CCNC(=O)C1(C)CCCN(Cc2ccc3ccccc3c2Br)C1 (centres undefined)	nt	10.5	-2.2	nt	nt	nt	nt
CCC(C)NC(=O)Cn1c(=O)n(-c2ccccc2)c(=O)c2ccc(C(=O)NCc3ccco3)cc21 (centres undefined)	-1.9	-2.7	-2.1	0.6	0.4	nt	nt
Cc1cc(Sc2nc(N)ncc2[N+](=O)[O-])ncn1	-6.5	40.4*	-1.7	-8.8	-0.7	20.4*	34.6*
C[C@H]1CN([C@@H](C)CO)C(=O)c2cccc(NC(=O)Nc3ccc(C(F)(F)F)cc3)c2O[C@@H]1CN(C)Cc1ccc(Cl)c(Cl)c1	13.0	41.4*	2.2	16.7	-1.2	-2.7	-12.3
N#Cc1ccc(C(=O)N2CCCCC2c2cc(C(=O)Nc3ccccc3Cl)no2)cc1 (centres undefined)	nt	11.6	2.0	nt	nt	nt	nt
CCNc1nc(NCC)nc(SCCOC(=O)c2ccccc2)n1	1.4	-1.1	-1.8	2.7	-1.1	nt	nt
CS(=O)(=O)c1ccc(C(=O)OCC(=O)NC23CC4CC(CC(C4)C2)C3)cc1[N+](=O)[O-]	-0.2	50.0*	-4.3	3.9	-0.2	3.6	62.3*
SMILES	UPR XBP1 act	MC4R antagonist	MC4R ag barr	UPR CHOP act	A1 inh	cAMP nonselect	MC4R cAMP antag
COc1ccc(C#Cc2cnc3c(c2)C(=O)N([C@@H](C)CO)C[C@@H](C)[C@@H](CN(C)CC2CCOCC2)O3)cc1	nt	2.1	-2.1	nt	nt	nt	nt
COC(=O)Cn1c(CN2CCN(c3ccc(F)cc3)CC2)nc2c1c(=O)n(C)c(=O)n2C	-2.4	28.9*	0.7	1.0	nt	4.2	10.9
Cc1ccc(C)c(NC(=O)COC(=O)c2cccc3c2C(=O)c2ccccc2C3=O)c1	0.4	33.2*	-1.0	1.0	-0.1	0.0	25.2
COc1ccc2c(c1)OC(c1ccccc1)(C(F)(F)F)NC2=O (centres undefined)	2.5	7.5	-2.2	4.1	1.3	nt	nt
Cc1ccccc1NS(=O)(=O)c1ccc(C(=O)NCc2ccccc2CN2CCCC2)cc1	nt	3.5	-0.8	nt	nt	nt	nt
O=C1OCCC1Sc1nc2cc(Cl)ccc2n1Cc1ccccc1 (centres undefined)	-1.6	47.8*	-2.1	2.0	0.3	12.2	33.3*
COC(=O)c1ccc(CN2CCc3ccc(NC(=O)c4ccncc4)cc3C2)cc1	-4.8	29.0*	0.3	0.6	0.3	3.2	-1.2
Cc1cc(F)ccc1-c1cc(C(=O)NCc2cccs2)[nH]n1	nt	7.7	1.0	nt	nt	nt	nt
O=C(Nc1ccccc1)N1CCc2c([nH]c3ccccc23)C1C(F)(F)F (centres undefined)	-2.1	35.0*	0.7	0.8	-0.9	-3.2	-2.6
FC(F)(F)c1nc(-c2ccncc2)ncc1-c1nnnn1-c1ccccc1	-1.6	13.6	-1.4	0.1	0.0	nt	nt
COc1ccc(C2NCCc3c2[nH]c2ccccc32)cc1CN1CCc2cc(OC)c(OC)cc2C1C (centres undefined)	nt	13.2	0.2	nt	nt	nt	nt
CC(C)NC(=O)C1(C)Cc2c(-c3ccc(N(C)C)cc3)ccnc2O1 (centres undefined)	nt	8.5	0.2	nt	nt	nt	nt
CC[N+]1(C)CCC(O)(c2ccc(OC)cc2)C(C(=O)c2ccc(OC)cc2)C1 (centres undefined)	nt	28.7*	-3.5	nt	nt	17.0*	17.1
CC1=C(C#N)C(C)(C)C(C#N)=C(C)N1	nt	-1.5	-1.6	nt	nt	nt	nt
COCCn1c(N)c(N(Cc2ccccc2)C(=O)C(C)Oc2ccc(Br)cc2)c(=O)[nH]c1=O (centres undefined)	nt	14.8	2.6	nt	nt	nt	nt
N#CC(C#N)=C1C=CC=CN1/C(=C\c1ccco1)C(=O)c1ccccc1	nt	37.9*	-2.9	nt	0.3	13.7*	25.5
C=CCc1cccc2cc(C(=O)N3CCN(C(=O)c4ccccc4)CC3)c(=O)oc12	-1.7	30.2*	1.0	0.1	-0.2	-1.7	-5.8
COC(=O)[C@H]1C[C@@]2(O)CN(S(=O)(=O)c3ccc(C)cc3)C[C@@]2(OC(=O)NC2CCCC2)C[C@H]1C(=O)OC	nt	-4.9	2.4	nt	nt	nt	nt
